Molecules are shown by their SMILES. “And” between values parts separate entries of the source, which are not always exact repeats. Equal values may be shown once.

The values below come from ChEMBL document CHEMBL1142651, “Design and synthesis of conformationally constrained Grb2 SH2 domain binding peptides employing alpha-methylphenylalanyl based phosphotyrosyl mimetics” (J Med Chem, 2005).

Assay [1] has as its target T1, Growth factor receptor-bound protein 2 (Homo sapiens, UniProt P62993). Kind of assay: In vitro relative association value for growth factor receptor bound protein 2 SH2 domain from human breast cancer cells. The following applies: Cancer cell lines. In kind it is cell-based.
Target sequence in this assay (P62993 whole entry, looked up, the tested form may be a part): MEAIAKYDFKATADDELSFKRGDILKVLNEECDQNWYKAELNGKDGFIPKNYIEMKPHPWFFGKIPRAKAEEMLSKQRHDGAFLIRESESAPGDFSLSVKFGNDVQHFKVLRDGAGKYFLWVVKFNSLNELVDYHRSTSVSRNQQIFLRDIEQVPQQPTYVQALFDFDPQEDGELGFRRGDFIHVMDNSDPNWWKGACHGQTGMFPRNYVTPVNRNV
Assay [2] addresses T1, Growth factor receptor-bound protein 2. Nature of the assay: In vitro binding affinity for growth factor receptor bound protein 2 SH2 domain from human breast cancer cells. It counts as cell-based, Cancer cell lines. In short, it runs like this: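 SPR: Grb2 SH2 protein (b-Grb2) amine-coupled to CM5 dextran chip at 2500-5000 RU. Ligands 1.25-1500 nM in PBS pH 7.4 running buffer, injected at 25 °C in increasing order, in duplicate, 1 min association, 3 min dissociation, no regeneration. Double-referenced against a blank surface and buffer injections. KD from global fit (1:1 or heterogeneity model) of at least four independent data sets.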
Target sequence in this assay (P62993 whole entry, the tested form may be a part): as the sequence (P62993 whole entry, looked up, the tested form may be a part) above

For assay [3] the target is unchanged. Nature of the assay: In vitro dissociation rate constant for growth factor receptor bound protein 2 SH2 domain from human breast cancer cells. The following applies: cancer cell lines.
Target sequence in this assay (P62993 whole entry, the tested form may be a part): as the sequence (P62993 whole entry, looked up, the tested form may be a part) above

Turning to `C[C@@]1(Cc2ccc(P(=O)(O)O)cc2)NC(=O)CC(c2ccc(CP(=O)(O)O)cc2)/C=C/C[C@@H](Cc2cccc3ccccc23)CNC(=O)[C@H](CC(N)=O)NC1=O` (stereo in doubt; 10A) [listing 1 of 2 here], the Ka in assay [1] is 6.5e+06 1/M·1/S.
The Kd is a measure of binding affinity in units of concentration. In general, koff refers to the first-order rate constant of dissociation. Read a low koff as slow dissociation. The molecule `C[C@@]1(Cc2ccc(P(=O)(O)O)cc2)NC(=O)CC(c2ccc(CP(=O)(O)O)cc2)/C=C/C[C@@H](Cc2cccc3ccccc23)CNC(=O)[C@H](CC(N)=O)NC1=O` (stereo in doubt; 10B) [listing 1 of 2 here] showed a Kd in assay [2] of 72 nM. The molecule also came in with a koff in assay [3] of 0.018 s⁻¹.
On the same counts, the results for `C[C@@]1(Cc2ccc(P(=O)(O)O)cc2)NC(=O)CC(c2ccc(CP(=O)(O)O)cc2)/C=C/C[C@@H](Cc2cccc3ccccc23)CNC(=O)[C@H](CC(N)=O)NC1=O` (stereo in doubt; 10A) [listing 2 of 2 here] are 0.097 nM and 0.00063 s⁻¹.
In the case of `C[C@@]1(Cc2ccc(P(=O)(O)O)cc2)NC(=O)CC(c2ccc(CP(=O)(O)O)cc2)/C=C/C[C@@H](Cc2cccc3ccccc23)CNC(=O)[C@H](CC(N)=O)NC1=O` (stereo in doubt; 10B) [listing 2 of 2 here], in assay [1], the Ka is 230000 1/M·1/S.
In the case of `C[C@@]1(Cc2ccc(P(=O)(O)O)cc2)NC(=O)CC(c2ccc(CP(=O)(O)O)cc2)/C=C/C[C@@H](Cc2cccc3ccccc23)CNC(=O)[C@H](CC(N)=O)NC1=O` (stereo in doubt; 10), in assay [2], the Kd was 2.28 nM and 4.3 nM.
